Test results published in ChEMBL document CHEMBL3352496, “Design, synthesis and evaluation of novel triazole core based P-glycoprotein-mediated multidrug resistance reversal agents” (Bioorg Med Chem, 2014).
Counter-ions that a name gives are not always drawn.

Tests used:
[1] = Resistance factor, ratio of adriamycin IC50 for human K562/A02 cells over-expressing Pgp to adriamycin IC50 for human K562/A02 cells over-expressing Pgp in presence of 5 uM compound; type: functional
Outline: (§1)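 MTT on K562/A02 cells exposed to a series of adriamycin concentrations, with or without modulator at 5 µM; 0.1% DMSO as solvent control. Reversal fold = adriamycin IC50 without modulator / IC50 with modulator.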

[2] = Cytotoxicity against human K562/A02 cells at 5 uM after 48 hrs by MTT assay; type: cell-based; conditions: k562/a02, 48 h
Outline: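 Adriamycin-selected K562/A02 cells given test compound alone at 5 µM for 48 h; cytotoxicity scored by MTT as intrinsic growth inhibition.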

[3] = Reversal of P-gp-mediated multidrug resistance in human K562/A02 cells assessed as reduction of adriamycin IC50 at 5 uM after 48 hrs by MTT assay; type: cell-based; conditions: K562/A02, 48 h; outline: as §1
[4] = Reversal of P-gp-mediated multidrug resistance in human K562/A02 cells assessed as reduction of adriamycin IC50 at 0.625 uM after 48 hrs by MTT assay; type: cell-based; conditions: K562/A02, 48 h
Outline: (§2)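 K562/A02 (P-gp-overexpressing) cells given graded adriamycin plus modulator at 2.5, 1.25, 0.625, 0.31, 0.156, 0.078 or 0.04 µM; verapamil 2.5 µM as positive control; adriamycin IC50 by MTT. Reversal fold = IC50 without modulator / IC50 with modulator. Two to three experiments, mean ± SEM.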

[5] = Resistance factor, ratio of adriamycin IC50 for human K562/A02 cells over-expressing Pgp to adriamycin IC50 for human K562/A02 cells over-expressing Pgp in presence of 2.5 uM compound; type: functional; outline: as §2
[6] = Resistance factor, ratio of adriamycin IC50 for human K562/A02 cells over-expressing Pgp to adriamycin IC50 for human K562/A02 cells over-expressing Pgp in presence of 0.625 uM compound; type: functional; outline: as §2
[7] = Reversal of P-gp-mediated multidrug resistance in human K562/A02 cells assessed as reduction of adriamycin IC50 at 5 uM incubated for 24 hrs followed by adriamycin treatment post compound washout measured after 48 hrs by MTT assay; type: cell-based
Outline: (§3)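 K562/A02 cells incubated 24 h with 5 µM modulator, verapamil or vehicle, then washed with growth medium. […] Reversal fold = IC50 without modulator / IC50 with modulator. Two to three experiments, mean ± SEM.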

[8] = Reversal of P-gp-mediated multidrug resistance in human K562/A02 cells assessed as reduction of adriamycin IC50 at 5 uM incubated for 24 hrs prior to adriamycin treatment measured after 48 hrs by MTT assay; type: cell-based; outline: as §3
[9] = Reversal of P-gp-mediated multidrug resistance in human K562/A02 cells assessed as reduction of adriamycin IC50 at 0.078 uM after 48 hrs by MTT assay; type: cell-based; conditions: K562/A02, 48 h; outline: as §2
[10] = Resistance factor, ratio of adriamycin IC50 for human K562/A02 cells over-expressing Pgp to adriamycin IC50 for human K562/A02 cells over-expressing Pgp in presence of 0.04 uM compound; type: functional; outline: as §2
[11] = tested on: K562/A02; test: Inhibition of P-gp mediated efflux in human K562/A02 cells assessed as intracellular rhodamine-123 accumulation incubated for 60 mins prior to substrate addition measured after 90 mins by flow cytometry relative to control; type: cell-based
Outline: (§4)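 K562 and K562/A02 cells pretreated 60 min with 0.5, 2.5 or 5 µM test compound or verapamil, then 5 µM rhodamine-123 added for 90 min. Cells washed twice with PBS and resuspended in medium; mean fluorescence read by flow cytometry. Fold change taken against 0.1% DMSO control in each cell group. Three independent experiments, mean ± SD.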

[12] = Reversal of P-gp-mediated multidrug resistance in human K562/A02 cells assessed as reduction of adriamycin IC50 at 5 uM incubated for 24 hrs followed by adriamycin treatment 6 hrs post compound washout measured after 48 hrs by MTT assay; type: cell-based; outline: as §3
[13] = Cytotoxicity against human GES-1 cells after 48 hrs by MTT assay; type: cell-based; conditions: GES1, 48 h
[14] = Reversal of P-gp-mediated multidrug resistance in human K562/A02 cells assessed as reduction of adriamycin IC50 at 2.5 uM after 48 hrs by MTT assay; type: cell-based; conditions: K562/A02, 48 h; outline: as §2
[15] = tested on: K562/A02; test: Inhibition of P-gp mediated efflux in human K562/A02 cells assessed as intracellular rhodamine-123 accumulation at 5 uM incubated for 60 mins prior to substrate addition measured after 90 mins by flow cytometry relative to control; type: cell-based; outline: as §4
[16] = Reversal of P-gp-mediated multidrug resistance in human K562/A02 cells assessed as reduction of adriamycin IC50 at 5 uM incubated for 24 hrs followed by adriamycin treatment 12 hrs post compound washout measured after 48 hrs by MTT assay; type: cell-based; outline: as §3
[17] = Resistance factor, ratio of adriamycin IC50 for human K562/A02 cells over-expressing Pgp to adriamycin IC50 for human K562/A02 cells over-expressing Pgp in presence of 5 uM compound incubated for 24 hrs followed by adriamycin treatment 12 hrs post compound washout; type: functional; outline: as §3
[18] = Resistance factor, ratio of adriamycin IC50 for human K562/A02 cells over-expressing Pgp to adriamycin IC50 for human K562/A02 cells over-expressing Pgp in presence of 0.078 uM compound; type: functional; outline: as §2
[19] = Reversal of P-gp-mediated multidrug resistance in human K562/A02 cells assessed as reduction of adriamycin IC50 at 0.31 uM after 48 hrs by MTT assay; type: cell-based; conditions: K562/A02, 48 h; outline: as §2
[20] = Resistance factor, ratio of adriamycin IC50 for human K562/A02 cells over-expressing Pgp to adriamycin IC50 for human K562/A02 cells over-expressing Pgp in presence of 0.31 uM compound; type: functional; outline: as §2
[21] = Resistance factor, ratio of adriamycin IC50 for human K562/A02 cells over-expressing Pgp to adriamycin IC50 for human K562/A02 cells over-expressing Pgp in presence of 0.156 uM compound; type: functional; outline: as §2
[22] = Resistance factor, ratio of adriamycin IC50 for human K562/A02 cells over-expressing Pgp to adriamycin IC50 for human K562/A02 cells over-expressing Pgp in presence of 5 uM compound incubated for 24 hrs followed by adriamycin treatment 6 hrs post compound washout; type: functional; outline: as §3
[23] = Reversal of P-gp-mediated multidrug resistance in human K562/A02 cells assessed as reduction of adriamycin IC50 at 1.25 uM after 48 hrs by MTT assay; type: cell-based; conditions: K562/A02, 48 h; outline: as §2
[24] = Reversal of P-gp-mediated multidrug resistance in human K562/A02 cells assessed as reduction of adriamycin IC50 at 0.04 uM after 48 hrs by MTT assay; type: cell-based; conditions: K562/A02, 48 h; outline: as §2
[25] = Resistance factor, ratio of adriamycin IC50 for human K562/A02 cells over-expressing Pgp to adriamycin IC50 for human K562/A02 cells over-expressing Pgp in presence of 5 uM compound incubated for 24 hrs prior to adriamycin treatment; type: functional; outline: as §3
[26] = tested on: K562/A02; test: Reversal of P-gp-mediated multidrug resistance in human K562/A02 cells assessed as reduction of adriamycin IC50 after 48 hrs by MTT assay; type: cell-based
[27] = Resistance factor, ratio of adriamycin IC50 for human K562/A02 cells over-expressing Pgp to adriamycin IC50 for human K562/A02 cells over-expressing Pgp in presence of 1.25 uM compound; type: functional; outline: as §2
[28] = tested on: K562/A02; test: Inhibition of P-gp mediated efflux in human K562/A02 cells assessed as intracellular rhodamine-123 accumulation at 0.5 uM incubated for 60 mins prior to substrate addition measured after 90 mins by flow cytometry relative to control; type: cell-based; outline: as §4
[29] = Resistance factor, ratio of adriamycin IC50 for human K562/A02 cells over-expressing Pgp to adriamycin IC50 for human K562/A02 cells over-expressing Pgp in presence of 5 uM compound incubated for 24 hrs followed by adriamycin treatment post compound washout; type: functional; outline: as §3
[30] = tested on: K562/A02; test: Inhibition of P-gp mediated efflux in human K562/A02 cells assessed as intracellular rhodamine-123 accumulation at 2.5 uM incubated for 60 mins prior to substrate addition measured after 90 mins by flow cytometry relative to control; type: cell-based; outline: as §4
[31] = Cytotoxicity against human K562/A02 cells after 48 hrs by MTT assay; type: functional, cell-based; conditions: K562/A02, 48 h
[32] = tested on: K562/A02; test: Inhibition of P-gp mediated efflux in human K562/A02 cells assessed as intracellular rhodamine-123 accumulation at 5 uM incubated for 60 mins prior to substrate addition measured after 90 mins by flow cytometry relative to DMSO control
[33] = Reversal of P-gp-mediated multidrug resistance in human K562/A02 cells assessed as reduction of adriamycin IC50 at 0.156 uM after 48 hrs by MTT assay; type: cell-based; conditions: K562/A02, 48 h; outline: as §2

In the case of `COc1cc2c(cc1OC)CN(CCn1cc(COc3ccccc3NC(=O)c3cccc([N+](=O)[O-])c3)nn1)CC2`, the “Ratio IC50” value [1] is reported as 3.6, the Activity [2] is reported as less than 10% and the IC50 [3] is reported as 15.1 µM.

With `COc1cc2c(cc1OC)CN(CCn1cc(COc3ccccc3NC(=O)c3ccccc3)nn1)CC2` the “Ratio IC50” value [1] was 5, the Activity [2] was less than 10% and the IC50 [3] was 10.8 µM.

In the case of `COc1cc2c(cc1OC)CN(CCn1cc(COc3ccccc3NC(=O)c3ccc(Cl)cc3)nn1)CC2`, the “Ratio IC50” value [1] is reported as 10.4, the Activity [2] is reported as less than 10% and the IC50 [3] is reported as 5.21 µM.

For `COc1cc2c(cc1OC)CN(CCn1cc(COc3ccccc3NC(=O)c3ccccc3[N+](=O)[O-])nn1)CC2`, the “Ratio IC50” value [1] was 3.5, the Activity [2] was less than 10% and the IC50 [3] was 15.6 µM.

With `COc1cc2c(cc1OC)CN(CCn1cc(COc3ccccc3NC(=O)c3ccc(C(C)(C)C)cc3)nn1)CC2` the IC50 [4] was 5.2 µM, the “Ratio IC50” value [5] was 18.5 and the “Ratio IC50” value [6] was 10.5. For the same molecule, the IC50 [7] was 11 µM, the IC50 [8] was 2.16 µM and the IC50 [9] was 43.8 µM. For the same molecule, the “Ratio IC50” value [10] was 1.6, the inhibition [11] was “Dose-dependent effect” and the “Ratio IC50” value [1] was 32.5. It also gave an IC50 [12] of 35.6 µM, an IC50 [13] greater than 80 µM and an IC50 [14] of 2.97 µM. The fold change (FC) [15] was 4.04, the IC50 [16] was 54.5 µM and the “Ratio IC50” value [17] was 1.5. For the same molecule, the “Ratio IC50” value [18] was 1.3, the Activity [2] was less than 10% and the IC50 [19] was 6.39 µM. The “Ratio IC50” value [20] was 8.6, the “Ratio IC50” value [21] was 1.5 and the “Ratio IC50” value [22] was 2.4. The IC50 [3] was 1.67 µM, the IC50 [23] was 3.14 µM and the IC50 [24] was 32.9 µM. For the same molecule, the “Ratio IC50” value [25] was 37.4, the Activity [26] was “Dose-dependent effect” and the “Ratio IC50” value [27] was 17.4. For the same molecule, the fold change (FC) [28] was 1.55, the “Ratio IC50” value [29] was 7.7 and the fold change (FC) [30] was 2.4. For the same molecule, the IC50 [31] was greater than 80 µM, the Ratio [32] was 2.4 and the IC50 [33] was 37 µM.

With `COc1cc2c(cc1OC)CN(CCn1cc(COc3ccccc3NC(=O)c3ccc(N(C)C)cc3)nn1)CC2` the “Ratio IC50” value [1] was 5.8, the Activity [2] was less than 10% and the IC50 [3] was 9.32 µM.

In the case of `COc1cc2c(cc1OC)CN(CCn1cc(COc3ccccc3NC(=O)c3cnc4ccccc4c3)nn1)CC2`, the “Ratio IC50” value [1] is reported as 6.1, the Activity [2] is reported as less than 10% and the IC50 [3] is reported as 8.89 µM.

`COc1cccc2c1C(=O)c1c(O)c3c(c(O)c1C2=O)C[C@@](O)(C(=O)CO)C[C@@H]3O[C@H]1C[C@H](N)[C@H](O)[C@H](C)O1` [DOXORUBICIN HYDROCHLORIDE] showed an IC50 [31] of 54.2 µM.

In the case of `COc1cc(OC)cc(C(=O)Nc2ccccc2OCc2cn(CCN3CCc4cc(OC)c(OC)cc4C3)nn2)c1`, the “Ratio IC50” value [1] is reported as 3.9, the Activity [2] is reported as less than 10% and the IC50 [3] is reported as 13.8 µM.

For `COc1cc2c(cc1OC)CN(CCn1cc(COc3ccccc3NC(=O)c3cccc(Cl)c3)nn1)CC2`, the “Ratio IC50” value [1] was 4.9, the Activity [2] was less than 10% and the IC50 [3] was 11 µM.
